Screening data deposited in PubChem BioAssay by several laboratories.
core dimer inh = inhibitors of HCV core protein dimerization, primary screen, biochemical, TR-FRET, high-throughput; TR-FRET GST/Flag-core106 dimerization, 1536-well; inhibition, % at 5 µM; 300,000 compounds, 0.33% hits;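 active = inhibition above the mean of all tested compounds plus 3 SD, set per screening campaign, cut at about 45% in these data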
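System – GST-tagged and Flag-tagged HCV core protein residues 1-106 · Repeats – one well for each compound · Technique – TR-FRET 671 and 617 nm emission · Doses – one concentration, 5 µM, in 0.5% DMSO · Times – 4 h, 22.5 °C incubation · Also added – Eu donor and XL665 acceptor anti-tag antibodies · Measure – percent inhibition of core106 dimerization signal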
ZTA counter = ZTA (EBV) inhibition in EBNA-1 counter-screen. AID 2234. inhibition, % at 11 µM. P03206. ZTA-DNA binding, fluorescence polarization. 320,000 compounds, 0.15% hits; in the data active = inhibition above about 33%
Target sequence (P03206 whole entry, looked up): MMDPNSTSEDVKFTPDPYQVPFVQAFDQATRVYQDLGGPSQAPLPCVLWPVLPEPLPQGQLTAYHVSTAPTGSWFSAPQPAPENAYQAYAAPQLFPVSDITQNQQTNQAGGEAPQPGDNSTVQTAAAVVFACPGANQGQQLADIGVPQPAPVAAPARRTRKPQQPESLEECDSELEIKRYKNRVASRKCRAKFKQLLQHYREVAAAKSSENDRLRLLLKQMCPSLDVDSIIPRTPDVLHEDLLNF
NS3 helicase inh = inhibitors of HCV NS3 helicase, primary screen, biochemical, Cy5 molecular beacon fluorescence | Hepatitis C virus NS3 helicase | 290,000 compounds, 0.56% hits | NS3 helicase DNA unwinding | inhibition, % at 10.9 µM;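 active = inhibition above the mean of all tested compounds plus 3 SD, set per campaign, cut at about 35% in these data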;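 note: 0% = DMSO wells and 100% = thioflavine S control wells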
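Material: hepatitis C virus NS3 helicase domain fragment enzyme; measured by: Cy5 fluorescence, 0 and 60 min reads; control set: DMSO and thioflavine S; incubation: 60 min unwinding reaction at 25 °C after ATP addition; read-out basis: % inhibition from 60/0 min fluorescence ratio, DMSO 0%, thioflavine S 100%; repeats: singlicate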
EBNA-1 inh = EBNA-1 DNA-binding inhibitors, primary screen, biochemical, fluorescence polarization; inhibition, % at 14.8 µM; 300,000 compounds, 0.34% hits; in the data active = inhibition above about 28%
SUMO HTRF inh = inhibitors of in vitro SUMOylation cascade, primary screen, biochemical, HTRF, uHTS; HTRF SUMOylation assay, SAE1/SAE2 + UBC9; inhibition, % at 35 µM; 290,000 compounds, 0.36% hits; SUMO-conjugating enzyme UBC9 (Homo sapiens), P63279; in the data active = inhibition above about 50%, passing the limit was not always enough
Target sequence (P63279 whole entry, looked up): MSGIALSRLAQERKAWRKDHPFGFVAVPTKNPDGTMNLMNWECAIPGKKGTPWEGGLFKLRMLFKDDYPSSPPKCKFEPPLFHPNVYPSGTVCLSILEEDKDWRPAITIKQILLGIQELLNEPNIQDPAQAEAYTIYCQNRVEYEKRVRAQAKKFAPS
Starred values were filed as active, the others as inactive; . = not tested or not shown. Most compounds without a hit are left out; they make up all but 1.4% or so of the library.

SMILES | core dimer inh | ZTA counter | NS3 helicase inh | EBNA-1 inh | SUMO HTRF inh
O=C(COc1ccc(Cl)cc1Cl)Nc1ccc(C(=O)Nc2ccccc2C(=O)O)cc1 | 2 | 1 | -15 | -1 | 59*
CCOC(=O)c1cc(-c2ccccc2)n(CC2CC(c3ccc(OC)cc3)=NO2)n1 (stereo not drawn) | 3 | -6 | -11 | 10 | -23
N=C1/C(=C/c2cccn2Cc2ccc(Cl)cc2)C(=O)N=C2SC=CN12 | 7 | -3 | 1 | 4 | 50*
Cc1cc(C)nc(NC(=O)c2csnn2)c1 | -3 | 0 | -2 | -2 | 7
O=C(OCc1cc(=O)n2c(n1)sc1ccccc12)c1cccc(O)c1 | 51* | 9 | 10 | 0 | 22
CC1CCCC(NC(=O)c2cccs2)C1C (stereo not drawn) | . | -6 | . | . | .
COc1ccc(CC(=O)NNc2ncnc3c2cnn3-c2ccc(C)cc2)cc1 | -1 | 3 | 12 | 97* | 24
CCOC(=O)C1CCN(C(=O)Nc2ccc3nc(-c4ccco4)c(-c4ccco4)nc3c2)CC1 | 72* | 11 | 6 | 4 | 73*
Cc1ccc(-c2csc(NC(=O)c3ccc(S(=O)(=O)N4CCc5ccccc54)cc3)n2)cc1 | 67* | 1 | 17 | -6 | -3
COc1ccc(OC)c(NC(=O)COC(=O)c2cc3c(s2)CCC3)c1 | 77* | -1 | 21 | -4 | 40
O=S(=O)(Nc1ncnc2sc3c(c12)CCC3)c1ccc(Cl)s1 | 47* | 17 | 23 | 9 | 1
O=C(COc1ccccc1)Nc1ccc(-c2nnc(-c3ccco3)o2)cc1 | 52* | -1 | -1 | -8 | -4
Cc1ncoc1C(=O)N1CCCC(C(=O)c2cccc3ccccc23)C1 (stereo not drawn) | -2 | -17 | -1 | -4 | 4
Cc1ccc(/C=C/C(=O)N2CCc3ccccc32)o1 | 63* | 6 | 28 | -7 | 30
CCc1ccc(/C=N/NC(=O)c2cc(-c3ccccc3OC)nc3ccccc23)s1 | 56* | 21 | -5 | 8 | 28
CCOC(=O)c1ccc(N2CCN(c3ccc(F)cc3)CC2)c(NC(=O)Nc2cccc(OC)c2)c1 | 20 | -6 | 13 | 82* | -10
N#Cc1c(SCC(=O)Nc2nncs2)sc2c(O)cc(=O)[nH]c12 | -49 | 8 | 24 | 18 | 45
Cc1cc(SCC(=O)OC/C(O)=C(\C#N)c2nc3ccccc3[nH]2)c(C)cc1Br | 6 | 8 | 26 | 2 | 55*
O=C(Oc1ccc[nH]c1=O)c1cccc(Cl)c1 | -1 | 12 | 4 | 12 | 100*
O=C1C(Nc2ccccc2)=C/C(=N/S(=O)(=O)c2cccs2)c2ccccc21 | 9 | 16 | 6 | 7 | 49
CCOC(=O)C1CCN(c2nc(N)c3c(N)nc(SCC(=O)O)cc3c2C#N)CC1 | . | . | 22 | . | 100*
O=c1cc[nH]c2c1ccc1cccnc12 | -11 | -3 | . | 5 | .
CC(C)CC(=O)Nc1nc(-c2ccc(S(=O)(=O)N3CCOCC3)cc2)cs1 | . | . | 1 | . | 11
O=C(COC(=O)c1ccccn1)Nc1nc(-c2cccc([N+](=O)[O-])c2)cs1 | 6 | 5 | -3 | -3 | 31
O=C(Nc1ccccc1)Nc1ccno1 | 1 | 0 | 2 | 1 | 57*
SMILES | core dimer inh | ZTA counter | NS3 helicase inh | EBNA-1 inh | SUMO HTRF inh
C#CCn1c(=NC(=O)c2ccc(S(=O)(=O)N3CCc4ccccc4C3)cc2)sc2cc(S(N)(=O)=O)ccc21 | 46 | 22 | 3 | 15 | 3
O=C(/C=C/c1ccco1)N1CCCC(c2ccccc2)C1 (stereo not drawn) | 48* | 6 | 28 | 6 | 34
COc1ccc2nc(/C(C#N)=C\c3ccc(Oc4ccc([N+](=O)[O-])cn4)cc3)[nH]c2c1 | 58* | -2 | 2 | -8 | 20
CC(C)(C)C1CCC2(CC1)Nc1cccc3cccc(c13)N2 | 70* | 2 | -8 | 4 | 60
CC(C)OC(=O)C(C(=O)C(F)(F)F)c1cc(NS(=O)(=O)c2ccc3ccccc3c2)c2ccccc2c1O (stereo not drawn) | 26 | -7 | 26 | 11 | 71*
CCCCn1c(N)c(N(CCOC)C(=O)c2nn(CC)c(=O)c3ccccc23)c(=O)[nH]c1=O | 0 | 2 | . | -3 | .
CCNC(=O)CSc1ncnc2sccc12 | 58* | 4 | 8 | 0 | 4
CCOc1cc(/C=C2\CCCc3c2nc2ccccc2c3C(=O)O)ccc1OC | -3 | -14 | 31 | -5 | 21
CCc1ccccc1N(C(=O)c1snc(C(N)=O)c1N)C(C(=O)NCC1CCCO1)c1c[nH]c2ccccc12 (stereo not drawn) | -11 | -5 | -24 | 0 | 6
O=C(Nc1ccccc1Cc1ccccc1)c1ccccc1NS(=O)(=O)c1ccc(Cl)s1 | 17 | -1 | -25 | 15 | 58*
COc1ccc(NS(=O)(=O)c2cccc(C(=O)NNC(=O)c3cccn3C)c2)cc1 | 71* | -12 | 30 | 9 | 16
COCCN(C(=O)CSCC(=O)Nc1cccc(C)c1)c1c(N)n(Cc2ccccc2)c(=O)[nH]c1=O | -3 | 15 | . | -3 | .
COc1ccc2c(CC(=O)Nc3ccc(OC)c(NS(=O)(=O)c4ccc(F)cc4)c3)coc2c1 | 68* | 0 | -10 | -7 | -5
CC(C)c1ccc(NC(=O)Nc2cc3sccc3n2C)cc1 | 47* | -15 | 23 | -6 | -5
CC(C)n1c(=S)[nH]c2scc(-c3cccs3)c2c1=O | 65* | 1 | 25 | 4 | 24
O=C(NCCCCc1ccccc1)C12CN(Cc3ccccc3)CC1C(c1cccc([N+](=O)[O-])c1)=NO2 (stereo not drawn) | 5 | 7 | -13 | 8 | -8
O=C(CNS(=O)(=O)c1cccc(Cl)c1)Nc1ccc(-c2nc3ccccc3s2)cc1 | 5 | 14 | 4 | 55* | 10
O=C1CCN2C=Nc3cccc4ccc1c2c34 | -7 | -5 | 5 | -5 | 66*
CC(=O)Nc1cccc(NC(=O)CSc2ccc(-c3ccccn3)nn2)c1 | 2 | 1 | 6 | -6 | 12
Cc1ccc(Nc2nc3ccccc3n3nnnc23)cc1 | 0 | -2 | 7 | 34* | 26
N#Cc1ccc(CSc2nnc(NC(=O)c3ccc4ncsc4c3)s2)cc1 | 3 | 6 | -4 | 37* | -71
Cc1ccc2[nH]c(C)c(CCNC(=O)c3cc4cc([N+](=O)[O-])ccc4oc3=O)c2c1 | 50* | -10 | -6 | 3 | 27
O=C(CC1CCCCC1)NCCS(=O)(=O)N1CCN(c2ccccc2)CC1 | -2 | -14 | . | -6 | .
CN1C(=O)CC(Nc2cccc3cccc(N)c23)C1=O (stereo not drawn) | -5 | 20 | 9 | 5 | 90*
CC(C)[C@H](NC(=O)c1ccco1)C(=O)OCc1cc(=O)n2c(n1)sc1ccccc12 | 23 | 2 | 1 | 7 | 19
